Source: PubChem BioAssay (several laboratories)
MIN6 prolif: MIN6 beta-cell proliferation induction; MIN6 cells proliferation, ATPlite luminescence, 48 h; cells starved in 0.2% serum; 100% = growth in 10% serum; proliferation, % at 10 µM; 330,000 compounds, 0.29% hits;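 active means compounds whose signal lies at least 3.5 SD above the mean of all wells on their plate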;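 further: 0% = DMSO-treated cells in low-serum medium and 100% = 10% serum control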
TLR9-MyD88 inh: TLR9-MyD88 interaction inhibition; Q9NR96+Q99836; CHO BLA complementation TLR9-MyD88, CCF4 FRET ratio; inhibition, % at 4.98 µM; 340,000 compounds, 0.21% hits; AID 504734;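 active means inhibition above the mean over all tested compounds plus 3 SD, cut at about 21% in these data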;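 further: 0% = DMSO only wells and 100% = clavulanate BLA inhibitor control wells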
TLR4 MyD88 comp: inhibitors of human TLR4-MyD88 binding | inhibition, % at 8.4 µM | 200,000 compounds, 0.18% hits | AID 861 | O00206+Q99836 | HeLa CL3-4 TLR4/MyD88 BLA complementation, FRET ratio; in the data active means inhibition above about 25%;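 further: 0% = vehicle and 100% = reference inhibitor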
MC4R barr agon: agonists of human melanocortin 4 receptor (MC4R) beta-arrestin; activation, % at 8.9 µM; U2OS MC4R beta-arrestin complementation, luminescence; percent of melanotan II response, DMSO zero; P32245; 360,000 compounds, 0.98% hits;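 active means activation above a per-plate cutoff, the mean activation of sample wells on that plate plus 3 SD, cut at about 8% in these data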
MC4R antagonist: human MC4R antagonism in cAMP assay | P32245 | MC4R-expressing cells, MTII-stimulated cAMP, LANCE TR-FRET | inhibition, % at 6.5 µM | 360,000 compounds, 0.48% hits | AID 540295;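 active means inhibition above its plate's cutoff, the mean of tested wells on that plate plus 3 SD, cut at about 29% in these data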;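 further: 0% = Melanotan II alone and 100% = Melanotan II plus saturating MCL0020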
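Assay system: U2OS cells stably expressing human melanocortin 4 receptor (MC4R) / Dosing: 6.5 µM / Timing: compound 30 min, challenge 1 h, detection 1 h / Measured by: Eu-cAMP/anti-cAMP TR-FRET, emission 671 nm / Replicates: singlicate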
NOD2 RIPK2 PPI: blocks binding of human NOD2 to RIPK2 | O43353 | CHO BLA complementation NOD2-RIPK2, CCF4 ratio | inhibition, % at 4.98 µM | 360,000 compounds, 0.38% hits | AID 624267; in the data active means inhibition above about 21%;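 further: 0% = vehicle only and 100% = reference blocker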
Target sequence (O43353 whole entry, looked up): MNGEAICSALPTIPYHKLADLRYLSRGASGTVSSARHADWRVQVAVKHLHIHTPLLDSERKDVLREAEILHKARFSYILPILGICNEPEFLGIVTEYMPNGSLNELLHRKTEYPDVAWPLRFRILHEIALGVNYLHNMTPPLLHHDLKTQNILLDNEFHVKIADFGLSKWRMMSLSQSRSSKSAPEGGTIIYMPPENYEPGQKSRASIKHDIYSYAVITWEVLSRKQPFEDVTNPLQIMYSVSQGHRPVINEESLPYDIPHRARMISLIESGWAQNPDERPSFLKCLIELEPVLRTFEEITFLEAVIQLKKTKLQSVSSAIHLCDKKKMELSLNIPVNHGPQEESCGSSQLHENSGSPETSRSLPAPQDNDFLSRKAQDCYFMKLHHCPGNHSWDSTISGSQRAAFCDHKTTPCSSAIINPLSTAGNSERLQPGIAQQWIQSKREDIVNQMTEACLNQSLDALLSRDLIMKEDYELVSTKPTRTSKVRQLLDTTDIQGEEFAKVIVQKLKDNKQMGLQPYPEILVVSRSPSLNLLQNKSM
MC4R barr ag: human MC4R beta-arrestin agonism confirmation; shares compounds with MC4R barr agon; U2OS MC4R beta-arrestin recruitment, luminescence; scaled DMSO 0%, Melanotan II 100%; activation, % at 8.9 µM; 2,400 compounds, 31% hits; AID 602192;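 active means mean activation across replicates above the hit cutoff set in the earlier primary screen, cut at about 8% in these data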
MOR-DOR barr ag: activates mu-delta opioid heterodimer, MC4R agonist counter-screen; shares compounds with MC4R barr agon; U2OS PathHunter beta-arrestin, beta-gal luminescence; percent of deltorphin B response, DMSO zero; activation, % at 9.2 µM; 2,400 compounds, 5.8% hits; AID 602194;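 active means mean activation across replicates exceeds the hit threshold derived in the earlier primary screen, cut at about 18% in these data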;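 further: 100% = deltorphin B at 0.9 µM final and 0% = DMSO alone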
Numbers without * were called inactive. This is a sample that favours compounds with a hit; in the whole collection about 2.1% have one here.

Screening CSc1cccc(NC(=O)CN(c2ccc(C)cc2C)S(C)(=O)=O)c1 returned MIN6 prolif -4, TLR9-MyD88 inh -2, TLR4 MyD88 comp 7, MC4R barr agon 10*, MC4R antagonist 11, NOD2 RIPK2 PPI 10, MC4R barr ag -1 and MOR-DOR barr ag 4.
CCc1nnc(NC(=O)c2cccc(S(=O)(=O)N3CCN(C)CC3)c2)s1 was read as TLR9-MyD88 inh -5, MC4R barr agon -2, MC4R antagonist 3 and NOD2 RIPK2 PPI 8.
Screening O=C1CSc2ccc(C(=O)Nc3cccc(S(=O)(=O)Nc4ccc(Br)cc4)c3)cc2N1 returned MIN6 prolif -6, TLR9-MyD88 inh -5, TLR4 MyD88 comp 8, MC4R barr agon 11*, MC4R antagonist 25, NOD2 RIPK2 PPI -16, MC4R barr ag 3 and MOR-DOR barr ag 4.
For CCn1c2ccccc2c2cc(CNCc3ccc(OC)cc3OC)ccc21 the results were MIN6 prolif -6, TLR9-MyD88 inh 1, TLR4 MyD88 comp -7, MC4R barr agon 41*, MC4R antagonist 2, NOD2 RIPK2 PPI 6, MC4R barr ag 52* and MOR-DOR barr ag 21*.
For CCCCNc1c(-c2ccc(OC)c(SC3CCCCC3)c2)nc2cc(C)ccn12 the results were MIN6 prolif -8, TLR9-MyD88 inh 3, MC4R barr agon -2, MC4R antagonist 18 and NOD2 RIPK2 PPI 8.
Screening COc1ccc(/C=C2/SC(=S)N(CCCC(=O)Nc3ccc(O)cc3)C2=O)cc1 returned MIN6 prolif -4, TLR9-MyD88 inh 7, MC4R barr agon 12*, MC4R antagonist 5, NOD2 RIPK2 PPI -5, MC4R barr ag 7 and MOR-DOR barr ag 4.
COc1cccc(-c2cnc3c(NC(C)=O)cc(-c4ccc(C(=O)N5CCOCC5)cc4)cn23)c1 was read as MC4R barr agon 15*, MC4R antagonist 19, NOD2 RIPK2 PPI 0, MC4R barr ag 20* and MOR-DOR barr ag 3.
Screening O=C(Cn1cc(S(=O)(=O)Cc2ccccc2)c2ccccc21)Nc1ccccc1 returned MIN6 prolif -4, TLR9-MyD88 inh 9, TLR4 MyD88 comp 2, MC4R barr agon 9.7*, MC4R antagonist -6, NOD2 RIPK2 PPI -14, MC4R barr ag -4 and MOR-DOR barr ag 4.
Screening COc1ccc2c(Cl)c(C(=O)N/N=C/c3ccc4c(c3)OCO4)sc2c1 returned MIN6 prolif 2, TLR9-MyD88 inh -11, TLR4 MyD88 comp -2, MC4R barr agon 12*, MC4R antagonist -4, NOD2 RIPK2 PPI -1, MC4R barr ag 7 and MOR-DOR barr ag 4.
Screening O=C(O)CCc1ccc(-c2ccc(Cl)cc2)n1CCC(=O)O returned MIN6 prolif -2, TLR9-MyD88 inh 4, TLR4 MyD88 comp -11, MC4R barr agon -1, MC4R antagonist 5 and NOD2 RIPK2 PPI 3.
For Cc1ccccc1N/C(SCc1cccc(Br)c1)=C(/C#N)C(N)=O the results were MIN6 prolif -1, TLR9-MyD88 inh -12, TLR4 MyD88 comp -13, MC4R barr agon 23*, MC4R antagonist 11, NOD2 RIPK2 PPI -10, MC4R barr ag 2 and MOR-DOR barr ag 9.
Screening COc1ccc(NC(=O)Cc2c(SC)c3ccccc3n2Cc2ccccc2)cc1 returned MIN6 prolif 0, TLR9-MyD88 inh -6, TLR4 MyD88 comp -38, MC4R barr agon 24*, MC4R antagonist 9, NOD2 RIPK2 PPI -6, MC4R barr ag 2 and MOR-DOR barr ag 10.
For Cc1nc(N2CCC(C)CC2)c2c(C)c(C(=O)Nc3ccc(C)c(F)c3)sc2n1 the results were MIN6 prolif -4, TLR9-MyD88 inh 7, TLR4 MyD88 comp -4, MC4R barr agon 2, MC4R antagonist 12 and NOD2 RIPK2 PPI -9.
CCOc1ccc(Nc2nc(-c3cccnc3)cs2)cc1 was read as MIN6 prolif -1, TLR9-MyD88 inh -4, MC4R barr agon 25*, MC4R antagonist 12, NOD2 RIPK2 PPI 6, MC4R barr ag 1 and MOR-DOR barr ag 5.
For COC(=O)C1=C/C=C\CN(C(c2ccccc2)c2ccccc2)/C=C\1C(=O)OC the results were TLR9-MyD88 inh -4, MC4R barr agon 0, MC4R antagonist 6 and NOD2 RIPK2 PPI -1.
`Cc1cccc2cc3c(NC(=O)c4ccccn4)nn(C)c3nc12` gave MIN6 prolif -1, TLR9-MyD88 inh 1, TLR4 MyD88 comp 3, MC4R barr agon 13*, MC4R antagonist -3, NOD2 RIPK2 PPI -3, MC4R barr ag 2 and MOR-DOR barr ag 4.
`O=C(COC(=O)c1ccccc1)Nc1ccc(Cl)cn1` gave MIN6 prolif -2, TLR9-MyD88 inh -6, TLR4 MyD88 comp -6, MC4R barr agon 1, MC4R antagonist 2 and NOD2 RIPK2 PPI -1.
`COc1ccc(/C=C2\SC(=S)N(CCC(=O)Nc3cccc(O)c3)C2=O)cc1` gave MIN6 prolif -6, TLR9-MyD88 inh 3, MC4R barr agon 21*, MC4R antagonist -3, NOD2 RIPK2 PPI 1, MC4R barr ag 3 and MOR-DOR barr ag 4.
CC1CCC(C(C)C)C(OC(=O)COC(=O)c2ccc(N)cc2)C1 (configuration not stated) was read as MIN6 prolif -5, TLR9-MyD88 inh 1, TLR4 MyD88 comp 2, MC4R barr agon 1, MC4R antagonist 8 and NOD2 RIPK2 PPI -8.
`O=C(NCCCl)Nc1cccc(Br)c1` gave MIN6 prolif -4, TLR9-MyD88 inh 1, TLR4 MyD88 comp 10, MC4R barr agon -3, MC4R antagonist 4 and NOD2 RIPK2 PPI 11.
For O=C(COC(=O)c1nc(Cl)ccc1Cl)c1ccccc1Cl the results were MIN6 prolif -3, TLR9-MyD88 inh -4, MC4R barr agon 1, MC4R antagonist 1 and NOD2 RIPK2 PPI -1.
For Cc1ccc(NC(=O)CSc2ccccc2NC(=O)c2ccccc2Cl)cc1Cl the results were MIN6 prolif 0, TLR9-MyD88 inh 20, TLR4 MyD88 comp 8, MC4R barr agon 0, MC4R antagonist 8 and NOD2 RIPK2 PPI 15.
`CC(=O)Nc1cc(-c2ccsc2)cn2c(-c3ccc(F)cc3)cnc12` gave MC4R barr agon 18*, MC4R antagonist -4, NOD2 RIPK2 PPI -6, MC4R barr ag 13* and MOR-DOR barr ag 4.
